A selection: hits, their analogues and other compounds. The true share with any hit is near 1.5%.
LANA-H2B inh – blockers of LANA interaction with H2A/H2B – biochemical, FP readout, HTS, primary screen; Protein LANA1 (Human herpesvirus 8 type P (isolate GK18)), Q9QR71; cell-free LANA-H2A/H2B peptide, fluorescence polarization; inhibition, % (no concentration beside the values); 320,000 compounds, 0.6% hits; in the data active = inhibition mostly above about 10%, no sharp cut-off; inactive = mostly below about 6.7%
Target sequence (Q9QR71 whole entry, looked up): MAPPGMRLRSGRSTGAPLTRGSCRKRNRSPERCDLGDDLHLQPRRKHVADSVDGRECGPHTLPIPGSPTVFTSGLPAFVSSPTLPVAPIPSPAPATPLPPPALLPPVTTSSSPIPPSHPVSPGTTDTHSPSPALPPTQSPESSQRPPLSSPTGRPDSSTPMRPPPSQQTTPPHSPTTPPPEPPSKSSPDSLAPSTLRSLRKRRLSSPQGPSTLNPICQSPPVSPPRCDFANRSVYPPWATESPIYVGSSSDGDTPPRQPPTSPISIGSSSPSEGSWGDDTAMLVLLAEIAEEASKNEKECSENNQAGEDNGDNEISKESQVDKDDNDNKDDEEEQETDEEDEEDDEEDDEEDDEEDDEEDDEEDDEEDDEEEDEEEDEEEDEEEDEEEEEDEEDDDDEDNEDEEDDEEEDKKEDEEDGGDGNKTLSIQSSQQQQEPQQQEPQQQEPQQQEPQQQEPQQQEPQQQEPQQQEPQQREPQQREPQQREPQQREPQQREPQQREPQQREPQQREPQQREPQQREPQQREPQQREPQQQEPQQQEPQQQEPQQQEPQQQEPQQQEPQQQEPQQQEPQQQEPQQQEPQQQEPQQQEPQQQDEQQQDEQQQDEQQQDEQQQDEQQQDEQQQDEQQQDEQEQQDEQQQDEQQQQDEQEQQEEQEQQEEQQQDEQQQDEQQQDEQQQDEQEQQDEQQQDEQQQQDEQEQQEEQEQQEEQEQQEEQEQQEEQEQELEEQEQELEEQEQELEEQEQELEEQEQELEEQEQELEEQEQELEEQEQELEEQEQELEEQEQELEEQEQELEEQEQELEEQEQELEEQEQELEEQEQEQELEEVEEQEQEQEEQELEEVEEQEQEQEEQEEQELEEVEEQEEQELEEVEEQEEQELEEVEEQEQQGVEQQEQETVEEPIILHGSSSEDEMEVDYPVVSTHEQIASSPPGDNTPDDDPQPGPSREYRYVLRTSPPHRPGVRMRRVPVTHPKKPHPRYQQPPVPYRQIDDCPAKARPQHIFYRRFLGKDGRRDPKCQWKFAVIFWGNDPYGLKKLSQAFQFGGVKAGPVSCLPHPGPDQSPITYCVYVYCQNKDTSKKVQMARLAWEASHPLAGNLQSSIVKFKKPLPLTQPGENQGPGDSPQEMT
T cell HTS – modulators of CD8 T cell-vesicle binding, primary screen, mouse 2C CD8+ T cells, flow cytometry; 2C CD8+ T cell-vesicle binding; stronger effect = lower value; response (vesicle binding), % at 7 µM; 330,000 compounds, 0.068% hits;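 active = response, share of CD8 T cells binding vesicles, and their 90th percentile fluorescence all below set limits, cut at about 80% in these data, passing the limit was not always enough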;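 also: values below 100% mean blocked vesicle binding to the CD8+ T cells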
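Benchmarks: naked versus QL9-loaded vesicles / Assay system: purified 2C TCR transgenic mouse naive CD8+ T cells / Technique: high-throughput flow cytometry with anti-B7-1 and anti-CD8 staining / Timing: Cell–vesicle co-incubation 1.5 h at 37 °C, staining 20 min on ice / Read-out: percent CD8+ FL2 mean versus row control / Probe or stimulus: QL9-loaded Drosophila micro-vesicles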
Pemphigus Ab inh – inhibitors of pemphigus antibody binding to DSG3, primary screen, biochemical, bead-based, flow cytometry, scFv-GFP | Desmoglein-3 (Homo sapiens), P32926 | DSG3-coupled beads, scFv-anti-DSG3-GFP binding; stronger effect = lower value | binding (percent of control), % at 10 µM | 310,000 compounds, 0.48% hits | AID 588358, 2011;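 active = binding more than 3 SD below its plate's average and above zero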
HDAC3 inh – HDAC3 deacetylase inhibitors, primary screen, biochemical, fluorescence, cell-free homogeneous | Histone deacetylase 3 (Homo sapiens), O15379 | recombinant HDAC3, fluorogenic peptide/trypsin coupled | inhibition, % at 8.3 µM | 320,000 compounds, 0.15% hits | AID 2718, 2010; in the data active = inhibition above about 26%, passing the limit was not always enough
Arrestin-AP2 inh – inhibitors of beta-arrestin/AP2 binding, primary screen, biochemical, GPCR trafficking, flow cytometry | 340,000 compounds, 0.31% hits | FITC-arrestin peptide / GST-AP2 beads; AP2 beta2 appendage carries R879A mutation | inhibition, % at 10 µM | beta-arrestin 1 C-terminal peptide binding to AP2 beta2-adaptin appendage (human);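 active = inhibition above a set limit, near 3 SD of compounds lacking own fluorescence, cut at about 54% in these data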
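Material – AP2 appendage R879A on GSH beads · Buffer or medium – PBS with 0.05% Tween 20 and 0.1% BSA · Probe or stimulus – fluorescein-tagged arrestin peptide at 50 nM final · Incubation – compound with beads 12 min RT, then probe 1 h RT · Detection – high-throughput flow cytometry of beads, ex 488, em 535 nm · Evaluation – percent response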
Large screens that a line does not name were inactive; ! = not active in a repeat.

Cc1ccc(C2=CC(c3cccs3)n3nnnc3N2)cc1 (stereo not drawn)	LANA-H2B inh 23 (no result: Pemphigus Ab inh)
COc1ccc(C2=C3C(=O)OCC3Cc3ncn(Cc4ccccc4)c32)cc1 (stereo not drawn)	none
Cc1ccc(S(=O)(=O)N2CCN(c3ccc(C(F)(F)F)cc3[N+](=O)[O-])CC2)cc1	Pemphigus Ab inh 67
C=CCn1c(SCC(=O)NC2(C)CCS(=O)(=O)C2)nc2ccccc21 (stereo not drawn)	none
COC(=O)c1ccc(OC(=O)c2ccco2)cc1	HDAC3 inh 56
Cc1cc([N+](=O)[O-])nn1CCC(=O)NC1CCCCCC1	none
Fc1ccc(CN2C3=NCCCN3c3ccccc32)cc1	LANA-H2B inh 59
O=C(COc1ccccc1)Nc1ccccc1Oc1ccccc1	none
Cc1c(N)cccc1N	LANA-H2B inh 123
COc1ccc(N=Cc2nc(-c3ccccc3)oc2OC(C)=O)cc1	HDAC3 inh 38 (no result: Pemphigus Ab inh)
CCn1c(SCC(=O)NC2CCCCC2)nnc1-c1cccnc1	none
COc1ccc(C(=O)n2cnnc2N)cc1	HDAC3 inh 81
Cc1ccc(S(=O)(=O)N(Cc2cc3cc4c(cc3[nH]c2=O)OCCO4)CC2CCCO2)cc1 (stereo not drawn)	Pemphigus Ab inh 82
CSc1nncc(/C(C)=N\Nc2cccc(C)c2)n1	none
Cc1c(-c2ccc(Cl)cc2)oc(=O)c2c(N)n(-c3ccccc3)nc12	Pemphigus Ab inh -17
CCOC(=O)C1C(=O)CC(C)(O)C(C(=O)OCC)C1c1ccc2c(c1)OCO2 (stereo not drawn)	LANA-H2B inh 178
CC(=O)c1ccc(NC(=O)CSc2nnc(NC(=O)c3ccco3)s2)cc1	none
CCOc1ccc(CCNC(=O)Cn2nc(C)n3cccc3c2=O)cc1OCC	none
CCn1cc(C(=O)O)c(=O)c2cnc(N3CCN(C(=S)NC(=O)c4ccccc4)CC3)nc21	LANA-H2B inh 14
CC(=O)Nc1ccc2c(=O)n(-c3ccccc3)sc2c1	Pemphigus Ab inh 48 (no result: LANA-H2B inh, T cell HTS, HDAC3 inh, Arrestin-AP2 inh)
COc1ccccc1C(=O)NCCC(=O)N1CCN(S(=O)(=O)c2ccccc2C(F)(F)F)CC1	none (no result: LANA-H2B inh, T cell HTS, HDAC3 inh)
O=C1c2cccc3c(N4CCCCC4)ccc(c23)C(=O)N1c1ccccn1	LANA-H2B inh 32
Cc1cccc2cc(CN(CCN3CCOCC3)C(=O)Nc3ccccc3F)c(=O)[nH]c12	none (no result: LANA-H2B inh, HDAC3 inh)
CCCCCNC(=O)C(C#N)c1nc2ccccc2nc1N1CCCC1 (stereo not drawn)	none
CC(C)n1cc(/C=N/Nc2ccc(Cl)c(C(=O)O)c2)c2ccccc21	none
O=C(O)c1ccc(-n2cc(C(=O)c3ccccc3O)cn2)cc1	none
CC12COC3(C(=O)Nc4ccc5ccccc5c4)CC1CCC32C (stereo not drawn)	LANA-H2B inh 32
Cc1cc([N+](=O)[O-])nn1CC(=O)NC1CCCCC1	LANA-H2B inh 19.5
COc1cc(CNc2nc3ccccc3n2Cc2ccccc2)ccc1O	none (no result: LANA-H2B inh, T cell HTS, HDAC3 inh, Arrestin-AP2 inh)
CC(=O)N(CCN(C(C)=O)c1ccccc1)c1ccccc1	none
CCN(CC(=O)Nc1ccc(OC)cc1)C(=O)Cc1coc2cc(C)c(C)cc12	LANA-H2B inh 56
CC(=O)Nc1ccc(NC(=O)CSc2ccc(-c3ccc4c(c3)OCO4)nn2)cc1	Pemphigus Ab inh 60.2
Cn1c(=O)c2sccc2n2c(CCCC(=O)NC3CCN(Cc4ccccc4)CC3)nnc12	none (no result: Pemphigus Ab inh)
C/C(=N\N=C1/NC(=O)C(C)S1)c1ccc([N+](=O)[O-])cc1 (stereo not drawn)	LANA-H2B inh 16
CC(C)(CNC(=O)c1ccc(S(=O)(=O)Nc2cccc(C(F)(F)F)c2)cc1)N1CCOCC1	none (no result: Pemphigus Ab inh)
O=C1CCCC/C=C\C[C@H](CC(=O)N(CCO)Cc2ccccc2)C(=O)N[C@@H](c2ccccc2)CO1	T cell HTS 62
C[C@@H]1CN([C@H](C)CO)C(=O)c2cc(Br)cnc2O[C@H]1CN(C)Cc1cccnc1	none (no result: LANA-H2B inh, T cell HTS, HDAC3 inh, Arrestin-AP2 inh)
COc1ccccc1NS(=O)(=O)c1ccc(C(=O)NCC2(N(C)C)CCCCC2)cc1	none
COc1ccccc1CNc1ccc(Br)cn1	none
COc1ccc(CN(C)CC(=O)Nc2ccccc2C(F)(F)F)c(OC)c1	none
Cc1cc(C)c2cc(CN(CCO)C(=O)NC3CCCCC3)c(=O)[nH]c2c1	none
Cc1ccc(S(=O)(=O)N2CCN(C(=O)CNC(=O)c3ccc(Cl)cc3)CC2)cc1	T cell HTS 37
Cc1ccc(CCN2CC(C(=O)NC3CCCCC3)CC2=O)cc1 (stereo not drawn)	LANA-H2B inh 22.5
OCCCc1nc2n(n1)C(c1cccs1)C=C(c1ccccc1)N2 (stereo not drawn)	LANA-H2B inh 68 (no result: Pemphigus Ab inh, Arrestin-AP2 inh)
COc1ccc(C(=O)n2c(-c3ccco3)nc3ccccc32)cc1	HDAC3 inh 43
CC(=O)O[C@]1(C(C)=O)CC[C@H]2[C@@H]3C=C(Cl)C4=CC(=O)CC[C@]4(C)[C@H]3CC[C@@]21C	none
COc1cc(CNCCc2ccccc2)ccc1OCC(N)=O	LANA-H2B inh 20
COc1ccc(-c2nn(-c3ccccc3)cc2/C=N/NC(N)=S)cc1OC	none
Cc1ccc(S(=O)(=O)N2CCN(c3c([N+](=O)[O-])cc(C(F)(F)F)cc3[N+](=O)[O-])CC2)cc1	none
O=S(=O)(NCc1ccccc1)c1ccc(S(=O)(=O)N(Cc2cccs2)CC2CCCO2)cc1 (stereo not drawn)	Pemphigus Ab inh 89.5
Cn1cnnc1SCc1ccc(C(=O)N/N=C(\CCC(=O)O)c2ccc(C(C)(C)C)cc2)cc1	LANA-H2B inh active
CC1=C(C(=O)OC(C)C)C(c2cccs2)C(C(=O)OC(C)C)=C(C)N1	HDAC3 inh 29
COC(=O)[C@]1(C)N[C@H](CN(C)C(=O)Nc2ccc(F)cc2)[C@@H]2C(=O)N(C)C(=O)[C@@H]21	none
Cc1nc2ccccc2n2c(O)c(CC(=O)O)cc12	LANA-H2B inh 27
CCOC(=O)c1ccccc1-n1nnnc1C	none
Cc1ccc(Nc2c(-c3ccco3)nc3nc(C)cc(C)n23)cc1	LANA-H2B inh 21.2
Cc1cccc(C)c1NC(=O)CN(C)C(=O)CN1C(=O)NC2(CCCC2)C1=O	none
O=C(Nc1ccc(Cl)c(Cl)c1)c1ccc(Cn2c(=O)[nH]c3ccsc3c2=O)cc1	Pemphigus Ab inh 66
Cc1ccc2nc(-c3cccc(S(=O)(=O)N4CC(C)OC(C)C4)c3)cn2c1 (stereo not drawn)	none
